From ChEMBL document CHEMBL4257590, “Semisynthesis of Platensimycin Derivatives with Antibiotic Activities in Mice via Suzuki-Miyaura Cross-Coupling Reactions” (J Med Chem, 2018) come the findings set out here.

By MIC is commonly meant the lowest concentration that inhibits growth of the organism.

The structures appear in SMILES notation. In brackets after ≈: the same amount, converted by molar mass. Activity calls are given as the source filed them. The rule behind the calls is not given here.

For data set [1], the system named is Staphylococcus aureus. As to the kind of experiment: Antibacterial activity against methicillin-sensitive Staphylococcus aureus isolate 2 after 16 hrs by agar dilution method. It counts as functional. The settings on record: isolate 2, 16 h. An outline of the steps:
(§1)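 Agar dilution in LB agar with compound (from methanol solutions) at final 0.5–64 μg/ml per plate. Strains grown 16 h at 37 °C, 250 rpm in LB broth, adjusted to OD600 0.25±0.05, diluted 10^4-fold; 2 μl spotted per plate, incubated 16 h at 37 °C. MIC = lowest concentration with no visible colonies; at least two independent experiments. Linezolid and PTM as controls.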
For orientation: In agar dilution, organisms are placed on agar that contains the substance at set levels.

The test system of data set [2] is Staphylococcus aureus. As to the kind of experiment: Antibacterial activity against methicillin-resistant Staphylococcus aureus infected in C57BL/6J mouse assessed as reduction in bacterial load in kidney at 50 mg/kg, ip administered 1 and 5 hrs postinfection and measured at 12 hrs post bacterial infection. It counts as functional, organism-based. An outline of the steps: (§2)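 Female C57BL/6J mice, 6–8 weeks, 18–21 g, infected ip with 2 × 10^7 CFU MRSA in 0.2 ml saline with 5% hog gastric mucin. Dosed ip 50 mg/kg at 1 and 5 h post-infection; test agents at 5 mg/mL in 12.5% DMSO/30% propanediol/30% PEG400/27.5% saline, vancomycin in saline, saline control. At 12 h blood and homogenized kidneys plated on LB agar overnight at 37 °C for CFU; n = 5, mean ± SEM, unpaired two-tailed t-test.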

Data set [3] has as its system Mus musculus. In words: Toxicity in C57BL/6J mouse infected with methicillin-resistant Staphylococcus aureus assessed as mouse death at 50 mg/kg, […] measured within 48 hrs. Conditions: in vivo, ip. It is filed as organism-based.
The test system of data set [4] is Staphylococcus aureus. As to the kind of experiment: Antibacterial activity against methicillin-resistant Staphylococcus aureus isolate 5 after 16 hrs by agar dilution method. It counts as functional. The settings on record: isolate 5, 16 h. The method, boiled down: as §1
The test system of data set [5] is Staphylococcus aureus. In words: Antibacterial activity against Staphylococcus aureus ATCC 29213 after 16 hrs by agar dilution method. It is filed as functional. Conditions: ATCC 29213, 16 h. The method, boiled down:
as §1

Data set [6] has as its system Staphylococcus aureus. In words: Antibacterial activity against methicillin-resistant Staphylococcus aureus isolate 6 after 16 hrs by agar dilution method. It is filed as functional. Conditions: isolate 6, 16 h. An outline of the steps: as §1
For data set [7], the system named is Staphylococcus aureus. In words: Antibacterial activity against methicillin-resistant Staphylococcus aureus infected in C57BL/6J mouse assessed as reduction in bacterial load in blood at 50 mg/kg, ip administered 1 and 5 hrs postinfection and measured at 12 hrs post bacterial infection. It is filed as functional, organism-based. An outline of the steps: as §2

The subject of data set [8] is Staphylococcus aureus. In words: Antibacterial activity against methicillin-resistant Staphylococcus aureus isolate 3 after 16 hrs by agar dilution method. It is filed as functional. The settings on record: isolate 3, 16 h. The method, boiled down:
as §1

The subject of data set [9] is Mus musculus. In words: Toxicity in C57BL/6J mouse infected with methicillin-resistant Staphylococcus aureus assessed as effect on mouse body weight at 10 mg/kg, ip administered 1 and 5 hrs postinfection and measured for 7 days. It counts as organism-based. Conditions: in vivo, 168 h. The method, boiled down:
(§3)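 Lethal peritonitis: female C57BL/6J mice, 6–8 weeks, 18–21 g, infected ip with 2 × 10^7 CFU MRSA in 0.5 ml saline with 5% (w/v) mucin. Treated ip 0.2 mL/mouse at 1 and 5 h post-infection (n = 5/group): 50 mg/kg at 5 mg/mL in 12.5% DMSO vehicle, or 10 mg/kg at 1 mg/mL in 2.5% DMSO/30% propanediol/30% PEG400/37.5% saline; vancomycin in saline, saline control. Checked twice daily for survival and body weight over 7 days.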

Data set [10] concerns Staphylococcus aureus. As to the kind of experiment: Antibacterial activity against methicillin-resistant Staphylococcus aureus after 18 hrs in presence of 10% human serum by resazurin dye-based assay. It is filed as functional. The method, boiled down:
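One clinical MRSA strain grown to exponential phase (OD600 = 0.5), diluted to 10^6 CFU/ml in Mueller-Hinton broth; 100 μl compound dilutions mixed with 100 μl bacteria with or without 10% human serum, 18 h at 37 °C. Resazurin (0.66 mM, 50 μl) then added and read visually.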
In general terms: The colour change of resazurin is a common sign of viable cells or microbes.

Data set [11] concerns Staphylococcus aureus. As to the kind of experiment: Antibacterial activity against methicillin-sensitive Staphylococcus aureus isolate 1 after 16 hrs by agar dilution method. Conditions: isolate 1, 16 h. It is filed as functional. The method, boiled down:
as §1

Data set [12] relates to Staphylococcus aureus. In words: Antibacterial activity against methicillin-resistant Staphylococcus aureus isolate 4 after 16 hrs by agar dilution method. It counts as functional. The settings on record: isolate 4, 16 h. The method, boiled down:
as §1

Data set [13] relates to Staphylococcus aureus. In words: Antibacterial activity against methicillin-resistant Staphylococcus aureus infected in C57BL/6J mouse assessed as protection against lethal peritonitis by measuring mouse survival at 50 mg/kg, ip administered 1 and 5 hrs postinfection and measured up to 24 hrs post infection. It is filed as functional, organism-based. The method, boiled down: as §3

For the molecule `C[C@]12C[C@@]34C=C(c5cc6cccc7ccc8cccc5c8c76)C(=O)[C@@](C)(CCC(=O)Nc5c(O)ccc(C(=O)O)c5O)[C@@H]3[C@H](C[C@H]1C4)O2`, the MIC in the data set with Staphylococcus aureus [1] stood at 2 µg/mL (≈ 3.12 µM); in the data set with Staphylococcus aureus [4], 4 µg/mL (≈ 6.23 µM); in the data set on Staphylococcus aureus [5], 2 µg/mL (≈ 3.12 µM); with Staphylococcus aureus [6], 2 µg/mL (≈ 3.12 µM); in the data set on Staphylococcus aureus [8], 4 µg/mL (≈ 6.23 µM); in the data set with Staphylococcus aureus [10], 4 µg/mL. The MIC against Staphylococcus aureus [11] and against Staphylococcus aureus [12] was 2 µg/mL (≈ 3.12 µM) throughout. Also, the outcome in the data set on Staphylococcus aureus [2] and in the data set with Staphylococcus aureus [7] was Active. The Activity result is “Toxic” with Mus musculus [3] and “Non-Toxic” in the data set on Mus musculus [9]. In addition, the result with Staphylococcus aureus [13] was inactive.

Take `C[C@]12C[C@@]34C=CC(=O)[C@@](C)(CCC(=O)Nc5c(O)ccc(C(=O)O)c5O)[C@@H]3[C@H](C[C@H]1C4)O2`: the MIC in the data set with Staphylococcus aureus [1] is 0.5 µg/mL (≈ 1.13 µM); against Staphylococcus aureus [4], 1 µg/mL (≈ 2.27 µM); in the data set on Staphylococcus aureus [5] it was 0.5 µg/mL (≈ 1.13 µM); against Staphylococcus aureus [6], 1 µg/mL (≈ 2.27 µM); against Staphylococcus aureus [8], 0.5 µg/mL (≈ 1.13 µM); in the data set with Staphylococcus aureus [10], 8 µg/mL. For the same molecule, the values for the MIC against Staphylococcus aureus [11] and against Staphylococcus aureus [12] were 0.5 µg/mL (≈ 1.13 µM) and 1 µg/mL (≈ 2.27 µM), respectively. Also, the result in the data set with Staphylococcus aureus [2] and in the data set on Staphylococcus aureus [7] was Active.

`CN[C@H](CC(C)C)C(=O)N[C@H]1C(=O)N[C@@H](CC(N)=O)C(=O)N[C@H]2C(=O)N[C@H]3C(=O)N[C@H](C(=O)N[C@H](C(=O)O)c4cc(O)cc(O)c4-c4cc3ccc4O)[C@H](O)c3ccc(c(Cl)c3)Oc3cc2cc(c3O[C@@H]2O[C@H](CO)[C@@H](O)[C@H](O)[C@H]2O[C@H]2C[C@](C)(N)[C@H](O)[C@H](C)O2)Oc2ccc(cc2Cl)[C@H]1O` [VANCOMYCIN]: the outcome with Staphylococcus aureus [2] and in the data set with Staphylococcus aureus [7] was Active. Also, in the data set on Mus musculus [9], the Activity entry is listed as “Non-Toxic”.
